# Source: publication PMC7729281 (Biochemistry, 2020)
# “And” between values parts separate entries of the source, which are not always exact repeats. Equal values may be shown once. Read-outs that look alike come from different tables or passages of the source.
# T1: h12-LOX (Homo sapiens, UniProt P18054)
# T1 sequence (P18054 1-663): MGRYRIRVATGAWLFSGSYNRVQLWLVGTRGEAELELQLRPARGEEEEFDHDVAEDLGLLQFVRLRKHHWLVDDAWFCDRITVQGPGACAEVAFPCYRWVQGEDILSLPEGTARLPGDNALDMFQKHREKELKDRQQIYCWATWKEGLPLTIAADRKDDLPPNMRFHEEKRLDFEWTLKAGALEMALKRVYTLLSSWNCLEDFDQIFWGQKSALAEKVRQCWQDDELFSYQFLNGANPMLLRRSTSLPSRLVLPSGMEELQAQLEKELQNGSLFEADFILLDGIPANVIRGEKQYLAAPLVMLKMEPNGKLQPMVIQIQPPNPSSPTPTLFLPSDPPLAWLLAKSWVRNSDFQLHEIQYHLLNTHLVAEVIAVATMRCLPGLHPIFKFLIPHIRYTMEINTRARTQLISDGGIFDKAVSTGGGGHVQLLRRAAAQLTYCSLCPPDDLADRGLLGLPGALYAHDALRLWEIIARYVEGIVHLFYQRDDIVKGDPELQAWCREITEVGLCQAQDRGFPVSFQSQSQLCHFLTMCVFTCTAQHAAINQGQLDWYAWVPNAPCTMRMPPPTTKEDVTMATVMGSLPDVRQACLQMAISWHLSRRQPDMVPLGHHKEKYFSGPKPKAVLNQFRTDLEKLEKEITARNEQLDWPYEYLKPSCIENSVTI
# T2: h15-LOX-1 (Homo sapiens, UniProt P16050)
# T2 sequence (P16050 1-662): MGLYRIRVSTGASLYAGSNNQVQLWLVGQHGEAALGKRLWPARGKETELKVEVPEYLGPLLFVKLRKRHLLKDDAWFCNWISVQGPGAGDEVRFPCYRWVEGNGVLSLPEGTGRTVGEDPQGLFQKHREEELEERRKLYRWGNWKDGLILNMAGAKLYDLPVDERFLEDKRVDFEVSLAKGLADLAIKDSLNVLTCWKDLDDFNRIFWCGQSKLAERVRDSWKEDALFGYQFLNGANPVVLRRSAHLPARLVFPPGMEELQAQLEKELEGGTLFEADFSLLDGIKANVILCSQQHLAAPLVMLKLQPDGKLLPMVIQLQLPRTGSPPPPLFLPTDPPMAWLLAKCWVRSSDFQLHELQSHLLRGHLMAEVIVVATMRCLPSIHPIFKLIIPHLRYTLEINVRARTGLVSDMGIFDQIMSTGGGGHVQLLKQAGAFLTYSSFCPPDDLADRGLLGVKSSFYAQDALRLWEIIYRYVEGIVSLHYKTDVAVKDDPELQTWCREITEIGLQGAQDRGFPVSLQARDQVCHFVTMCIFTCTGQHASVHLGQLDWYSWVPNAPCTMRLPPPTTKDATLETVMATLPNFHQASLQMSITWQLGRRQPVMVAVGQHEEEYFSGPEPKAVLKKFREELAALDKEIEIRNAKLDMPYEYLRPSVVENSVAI
# B1: h12-LOX (Homo sapiens) (protein)
# chain: MGRYRIRVATGAWLFSGSYNRVQLWLVGTRGEAELELQLRPARGEEEEFDHDVAEDLGLLQFVRLRKHHWLVDDAWFCDRITVQGPGACAEVAFPCYRWVQGEDILSLPEGTARLPGDNALDMFQKHREKELKDRQQIYCWATWKEGLPLTIAADRKDDLPPNMRFHEEKRLDFEWTLKAGALEMALKRVYTLLSSWNCLEDFDQIFWGQKSALAEKVRQCWQDDELFSYQFLNGANPMLLRRSTSLPSRLVLPSGMEELQAQLEKELQNGSLFEADFILLDGIPANVIRGEKQYLAAPLVMLKMEPNGKLQPMVIQIQPPNPSSPTPTLFLPSDPPLAWLLAKSWVRNSDFQLHEIQYHLLNTHLVAEVIAVATMRCLPGLHPIFKFLIPHIRYTMEINTRARTQLISDGGIFDKAVSTGGGGHVQLLRRAAAQLTYCSLCPPDDLADRGLLGLPGALYAHDALRLWEIIARYVEGIVHLFYQRDDIVKGDPELQAWCREITEVGLCQAQDRGFPVSFQSQSQLCHFLTMCVFTCTAQHAAINQGQLDWYAWVPNAPCTMRMPPPTTKEDVTMATVMGSLPDVRQACLQMAISWHLSRRQPDMVPLGHHKEKYFSGPKPKAVLNQFRTDLEKLEKEITARNEQLDWPYEYLKPSCIENSVTI
# B2: h15-LOX-1 (Homo sapiens) (protein)
# chain: MGLYRIRVSTGASLYAGSNNQVQLWLVGQHGEAALGKRLWPARGKETELKVEVPEYLGPLLFVKLRKRHLLKDDAWFCNWISVQGPGAGDEVRFPCYRWVEGNGVLSLPEGTGRTVGEDPQGLFQKHREEELEERRKLYRWGNWKDGLILNMAGAKLYDLPVDERFLEDKRVDFEVSLAKGLADLAIKDSLNVLTCWKDLDDFNRIFWCGQSKLAERVRDSWKEDALFGYQFLNGANPVVLRRSAHLPARLVFPPGMEELQAQLEKELEGGTLFEADFSLLDGIKANVILCSQQHLAAPLVMLKLQPDGKLLPMVIQLQLPRTGSPPPPLFLPTDPPMAWLLAKCWVRSSDFQLHELQSHLLRGHLMAEVIVVATMRCLPSIHPIFKLIIPHLRYTLEINVRARTGLVSDMGIFDQIMSTGGGGHVQLLKQAGAFLTYSSFCPPDDLADRGLLGVKSSFYAQDALRLWEIIYRYVEGIVSLHYKTDVAVKDDPELQTWCREITEIGLQGAQDRGFPVSLQARDQVCHFVTMCIFTCTGQHASVHLGQLDWYSWVPNAPCTMRLPPPTTKDATLETVMATLPNFHQASLQMSITWQLGRRQPVMVAVGQHEEEYFSGPEPKAVLKKFREELAALDKEIEIRNAKLDMPYEYLRPSVVENSVAI
# Assays:
# human platelets [1] = assay: Collagen-stimulated platelet aggregation; type: cell-based; conditions: 10 min incubation, collagen 0.25 μg/mL
# Outline: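 Washed human platelets were isolated by serial centrifugation and resuspended in Tyrode's buffer at 3 × 10^8/mL. They were preincubated with test compound (1–10 μM) for 10 min at 37 °C, then stimulated with 0.25 μg/mL collagen while stirring at 1100 rpm. Maximum aggregation was read as the light-transmittance change, mean ± SEM of 3–5 independent experiments. Comparison versus vehicle used one-way ANOVA with Dunnett's test.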
# h12-LOX [2] = molecular target: T1, h12-LOX; assay: Allosteric modulation of 14S-HpDHA epoxidation by h12-LOX; type: biochemical; conditions: 1 μM 14S-HpDHA
# Outline: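 Recombinant human h15-LOX-1 (0.125 μM, 25 mM HEPES pH 7.5, 20 min) or h12-LOX (0.3 μM, pH 8.0, 1 h) reacted at room temperature with 1 μM 14S-HpDHA while oxylipin modulator was titrated (1–100 μM), or with 14S-HpDHA varied alone (1–50 μM). Products were reduced and analysed by LC-MS. Dehydration (epoxide) versus oxygenation product percentages were calculated, N = 3.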
# h12-LOX [3] = molecular target: T1, h12-LOX; assay: Steady-state kinetics of h12-LOX
# h15-LOX-1 [4] = molecular target: T2, h15-LOX-1; assay: Steady-state kinetics of h15-LOX-1; conditions: for fold difference of kcat/KM: h15-LOX-1, kcat/KM of enzyme with DHA set to 1 (Table 5)
# h15-LOX-1 [5] = molecular target: T2, h15-LOX-1; assay: Product analysis of h15-LOX-1 reactions; type: biochemical
# Outline: (§1)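 h15-LOX-1 (0.125 μM, pH 7.5) or h12-LOX (0.300 μM, pH 8.0) was reacted in 25 mM HEPES at room temperature under ambient O2. Substrates were 10 μM DHA for 1 min (monitored at 234 nm) or 1 μM 14S-HpDHA for 20 min (h15-LOX-1) or 1 h (h12-LOX) (monitored at 270 nm). Reactions were quenched with acetic acid, spiked with d5-maresin-1, extracted into DCM and background-subtracted against a no-enzyme control. Split samples were run with or without trimethyl phosphite reduction. Products were identified by C18 LC-MS/MS (qTOF), N = 3.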
# h15-LOX-1 [6] = molecular target: T2, h15-LOX-1; conditions: h15-LOX-1 with AA, obtained previously ref 22; cited from earlier work
# M2-polarized macrophages = M2-polarized macrophages challenged by inhibitor ref 44; cited from earlier work
# h12-LOX [7] = molecular target: T1, h12-LOX; assay: Product analysis of h12-LOX reactions; type: biochemical
# Outline: as §1
# human platelets [8] = assay: Ex vivo platelet incubation and lipidomics; type: cell-based; conditions: human platelets + DHA, with inhibitor; data not shown
# [9] = substrate: CC/C=C\C/C=C\C/C=C\C/C=C\C/C=C\C/C=C\CCC(=O)O; assay: purified protein, by the assay type
# [10] = substrate: CCCCC/C=C\C/C=C\C/C=C\C/C=C\CCCC(=O)O; assay: purified protein, by the assay type; conditions: other: h12-LOX + substrate, 25 mM HEPES pH 8.0, RT
# [11] = h12-LOX + substrate, 25 mM HEPES pH 8.0, RT
# [12] = h15-LOX-1 + substrate, 25 mM HEPES pH 7.5, RT
# [13] = other: h12-LOX + substrate, 25 mM HEPES pH 8.0, RT
# [14] = other: h15-LOX-1 + substrate, 25 mM HEPES pH 7.5, RT
molecule,measurement,setting,value
"CC/C=C\C/C=C\C[C@H](O)/C=C/C=C\C=C\[C@@H](O)C/C=C\CCC(=O)O [7S,14S-EZE-diHDHA, 7S,14S-dihydroxy-4Z,8E,10Z,12E,16Z,19Z-docosahexaenoic acid]",concentration required to completely inhibit platelet aggregation,human platelets [1],5 to 10 µM
"CCCCC/C=C\C[C@H](O)/C=C/C=C\C/C=C\CCCC(=O)O [12S-HETE, 12S-hydroxy-5Z,8Z,10E,14Z-eicosatetraenoic acid, reference compound]",allosteric effect on epoxidation,h12-LOX [2]; titration of modulator,no allosteric effect
"CCCCC/C=C\C[C@H](O)/C=C/C=C\CCCCCCC(=O)O [12S-HETrE, 12S-hydroxy-8Z,10E,14Z-eicosatrienoic acid, reference compound]",concentration required to completely inhibit platelet aggregation,human platelets [1],5 to 10 µM
"CC/C=C\C/C=C\C[C@H](O)/C=C/C=C\C/C=C\C/C=C\CCC(=O)O [14S-HDHA, 14S-hydroxy-4Z,7Z,10Z,12E,16Z,19Z-docosahexaenoic acid]",Km,h12-LOX [3]; [11],210 ± 70 µM
same,kcat,h12-LOX [3]; [11],0.17 ± 0.03 s⁻¹
same,Km,h15-LOX-1 [4]; [12],18 ± 4 µM
same,kcat,h15-LOX-1 [4]; [12],0.57 ± 0.01 s⁻¹
same,fold difference of kcat/KM,h15-LOX-1 [4],−13
"CC/C=C\C/C=C\C[C@H](O)/C=C/C=C\C/C=C\CCCCCC(=O)O [14S-HDPAω-3, 14S-hydroxy-7Z,10Z,12E,16Z,19Z-docosapentaenoic acid]",epoxidation product at end of titration,"h12-LOX [2]; titration with modulator, 72.0% at start",5.0%
"CCCCC/C=C\C/C=C\C/C=C\C/C=C\CCCC(=O)O [AA, arachidonic acid]",product profile: ω-9 oxylipin 12S-HETE / 12S-HpETE,h15-LOX-1 [5]; h15-LOX-1 + AA,10%
same,Km,h15-LOX-1 [6],2.7 ± 0.3 µM
same,kcat,h15-LOX-1 [6],5.3 ± 0.4 s⁻¹
O=C(Nc1ccc(F)cc1Cl)c1n[nH]c(Cl)c1Cl [BLX-3887],decrease of 14S-HDHA production,M2-polarized macrophages,45%
same,decrease of maresin production,M2-polarized macrophages,70%
"CC/C=C\C/C=C\C/C=C\C/C=C\C/C=C\C/C=C\CCC(=O)O [DHA, docosahexaenoic acid]",product profile: 11S-HpDHA (ω-12),"h15-LOX-1 [5]; h15-LOX-1 + 10 μM DHA, 1 min",12% and 12 ± 1%
same,product profile: 14S-HpDHA (ω-9),"h15-LOX-1 [5]; h15-LOX-1 + 10 μM DHA, 1 min",40 ± 1%
same,product profile: 17S-HpDHA (ω-6),"h15-LOX-1 [5]; h15-LOX-1 + 10 μM DHA, 1 min",46% and 46 ± 1%
same,product profile: 11S-HpDHA (ω-12),"h12-LOX [7]; h12-LOX + 10 μM DHA, 1 min",19% and 19 ± 3%
same,product profile: 14S-HpDHA (ω-9),"h12-LOX [7]; h12-LOX + 10 μM DHA, 1 min",81% and 81 ± 3%
same,product profile: 17S-HpDHA (ω-6),"h12-LOX [7]; h12-LOX + 10 μM DHA, 1 min",<1.0%
same,14S-HpDHA product selectivity of h12-LOX greater than that of h15-LOX-1,h12-LOX [7]; substrate DHA,2 fold
same,14S-HpDHA biosynthetic flux,"h12-LOX [3]; h12-LOX + DHA, B.F. = kcat/KM * % product",11
same,fold difference of kcat/KM,"h12-LOX [3]; h12-LOX, kcat/KM of enzyme with DHA set to 1 (Table 5)",1.0
same,kcat/KM of h12-LOX greater than that of h15-LOX-1,h12-LOX [3]; substrate DHA,39 fold
same,fold difference of 14S-HpDHA biosynthetic flux,h15-LOX-1 [4]; h15-LOX-1 + DHA,1.0
same,14S-HpDHA biosynthetic flux,"h15-LOX-1 [4]; h15-LOX-1 + DHA, B.F. = kcat/KM * % product",0.14
same,fold difference of kcat/KM,h15-LOX-1 [4],1.0
COc1cccc(CNc2ccc(S(=O)(=O)Nc3nc4ccccc4s3)cc2)c1O [ML355],reduction of 14S-HDHA and 11S-HDHA production,human platelets [8],approximately 70%
"CC/C=C\C/C=C\C[C@H](O)\C=C/C=C/C=C/[C@H](O)C/C=C\CCC(=O)O [MaR-1, 7R,14S-dihydroxy-4Z,8E,10E,12Z,16Z,19Z-docosahexaenoic acid, reference compound]",concentration required to completely inhibit platelet aggregation,human platelets [1],5 to 10 µM
B1,Km,[9]; [13],0.90 ± 0.06 µM
same,kcat,[9]; [13],13 ± 0.2 s⁻¹
same,kcat/Km,[9]; [13],1.4e+07 ± 800000 M⁻¹ s⁻¹
same,Km,[10],0.95 ± 0.1 µM
same,kcat,[10],18 ± 0.8 s⁻¹
same,kcat/Km,[10],1.9e+07 ± 2e+06 M⁻¹ s⁻¹
B2,Km,[9]; [14],6.7 ± 3 µM
same,kcat,[9]; [14],2.4 ± 0.6 s⁻¹
same,kcat/Km,[9]; [14],360000 ± 100000 M⁻¹ s⁻¹
